Activity calls are given as the source filed them. No cut-off for these calls is given here.
Key:
[1] = test system: HepG2; assay: Cytotoxicity against human HepG2 cells assessed as reduction cell viability incubated for 48 hrs by CellTiter-Glo luminescent cell viability assay; type: cell-based; conditions: hepg2, 48 h
Procedure, shortened: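 HepG2 human liver-derived cells exposed to compound for 48 h in an in vitro viability assay. […]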

[2] = target: Maternal embryonic leucine zipper kinase (Homo sapiens) (UniProt Q14680); assay: Inhibition of human MELK at 1 uM relative to control
Maternal embryonic leucine zipper kinase (Homo sapiens), sequence (Q14680 whole entry, looked up): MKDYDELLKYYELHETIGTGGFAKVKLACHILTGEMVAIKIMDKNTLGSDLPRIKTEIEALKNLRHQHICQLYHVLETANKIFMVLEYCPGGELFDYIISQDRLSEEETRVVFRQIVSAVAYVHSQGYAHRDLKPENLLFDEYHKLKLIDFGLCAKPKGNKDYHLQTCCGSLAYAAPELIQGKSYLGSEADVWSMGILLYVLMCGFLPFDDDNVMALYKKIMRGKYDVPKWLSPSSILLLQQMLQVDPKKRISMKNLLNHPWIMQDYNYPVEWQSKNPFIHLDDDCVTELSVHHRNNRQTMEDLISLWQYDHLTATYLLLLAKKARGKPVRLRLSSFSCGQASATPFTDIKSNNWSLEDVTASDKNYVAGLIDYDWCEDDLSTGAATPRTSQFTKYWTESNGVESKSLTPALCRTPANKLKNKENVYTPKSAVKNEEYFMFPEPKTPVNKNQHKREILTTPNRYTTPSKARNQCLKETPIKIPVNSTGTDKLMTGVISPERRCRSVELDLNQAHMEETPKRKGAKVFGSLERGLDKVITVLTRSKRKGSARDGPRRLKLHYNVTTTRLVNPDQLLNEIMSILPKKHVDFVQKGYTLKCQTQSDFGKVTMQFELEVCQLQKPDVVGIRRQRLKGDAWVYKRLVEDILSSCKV

[3] = target: T1, cGMP-dependent protein kinase 1 (Homo sapiens) (UniProt Q13976); assay: Inhibition of recombinant human N-terminal His6-tagged full length PKG1alpha expressed in baculovirus infected Sf21 insect cells upto 1 uM relative to control
T1 sequence (whole entry): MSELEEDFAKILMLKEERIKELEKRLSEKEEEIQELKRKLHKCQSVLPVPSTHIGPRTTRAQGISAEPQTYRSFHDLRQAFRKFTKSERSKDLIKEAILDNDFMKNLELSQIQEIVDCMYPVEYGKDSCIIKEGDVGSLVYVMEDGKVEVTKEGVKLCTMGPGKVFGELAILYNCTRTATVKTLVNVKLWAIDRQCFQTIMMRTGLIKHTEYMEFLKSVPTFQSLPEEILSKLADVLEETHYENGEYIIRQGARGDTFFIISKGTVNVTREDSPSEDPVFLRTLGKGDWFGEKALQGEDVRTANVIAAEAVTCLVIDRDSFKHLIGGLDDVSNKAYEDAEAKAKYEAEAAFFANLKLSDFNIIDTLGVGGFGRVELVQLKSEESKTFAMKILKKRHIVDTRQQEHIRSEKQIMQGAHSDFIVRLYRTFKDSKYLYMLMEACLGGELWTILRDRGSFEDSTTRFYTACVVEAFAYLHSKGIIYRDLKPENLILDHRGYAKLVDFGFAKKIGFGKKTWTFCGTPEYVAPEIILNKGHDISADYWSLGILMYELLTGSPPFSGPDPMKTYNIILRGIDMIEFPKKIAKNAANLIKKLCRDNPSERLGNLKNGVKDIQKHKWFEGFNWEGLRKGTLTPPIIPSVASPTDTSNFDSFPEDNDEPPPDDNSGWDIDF

[4] = target: Receptor-interacting serine/threonine-protein kinase 2 (Homo sapiens) (UniProt O43353); assay: Inhibition of human RIPK2 at 1 uM relative to control
Receptor-interacting serine/threonine-protein kinase 2 (Homo sapiens), sequence (O43353 whole entry): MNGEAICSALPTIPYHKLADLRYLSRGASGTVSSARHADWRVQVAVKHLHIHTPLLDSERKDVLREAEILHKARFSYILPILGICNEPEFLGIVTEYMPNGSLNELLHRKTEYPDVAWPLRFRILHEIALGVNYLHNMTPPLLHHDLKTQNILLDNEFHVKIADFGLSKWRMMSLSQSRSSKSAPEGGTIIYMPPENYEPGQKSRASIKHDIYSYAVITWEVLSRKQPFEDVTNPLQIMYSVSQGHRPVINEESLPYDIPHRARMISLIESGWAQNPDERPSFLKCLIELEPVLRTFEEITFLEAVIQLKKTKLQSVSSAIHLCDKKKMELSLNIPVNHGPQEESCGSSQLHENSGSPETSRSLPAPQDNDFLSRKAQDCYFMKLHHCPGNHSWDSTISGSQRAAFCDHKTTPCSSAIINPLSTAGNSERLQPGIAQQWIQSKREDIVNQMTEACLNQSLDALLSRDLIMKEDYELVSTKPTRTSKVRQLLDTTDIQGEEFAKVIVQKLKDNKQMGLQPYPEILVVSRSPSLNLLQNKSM

[5] = target: T1, cGMP-dependent protein kinase 1 (Homo sapiens); assay: Inhibition of recombinant human N-terminal His6-tagged full length PKG1beta expressed in baculovirus infected Sf21 insect cells upto 1 uM relative to control

Row | inhibition [2] [%] | inhibition [4] [%] | SMILES | Activity [1] | inhibition [3] | inhibition [5]
1 |  |  | CN1CCN(c2ccc3nc(-c4ccc(F)cc4)c(-c4ccnc(N)n4)n3c2)CC1 | Toxic |  | 
2 | 50 to 90 | 50 to 90 | CNc1nccc(-c2c(-c3ccc(F)cc3)nc3cc(NCCN(C)C)ccn23)n1 |  | inactive | inactive
3 | > 90 | 50 to 90 | CN(C)Cc1ccn2c(-c3ccnc(Nc4ccc(N5CCNCC5)cc4)n3)c(C3CC3)nc2c1 |  |  | 
4 |  |  | CN1CCN(c2ccn3c(-c4ccnc(N)n4)c(-c4ccc(F)cc4)nc3c2)CC1 | Non-Toxic |  | 

Row | SMILES | inhibition [2] [%] | inhibition [4] [%] | Activity [1] | inhibition [3] | inhibition [5]
5 | CN(C)Cc1ccn2c(-c3ccnc(N)n3)c(-c3ccc(F)cc3)nc2c1 | > 90 | 50 to 90 |  | inactive | inactive
